Consider one molecule from ChEMBL document CHEMBL4382210, “Identification of novel benzothiopyranone compounds against Mycobacterium tuberculosis through scaffold morphing from benzothiazinones” (Eur J Med Chem, 2018).

The IC50 is the midpoint of a concentration-inhibition curve. For orientation: AUC(0-inf) means total exposure, with the tail of the curve extrapolated. What is called bioavailability is dose-corrected exposure relative to a reference, in per cent. The clearance is the rate of elimination divided by the concentration. As a reminder, the LD50 is the dose expected to kill half of the subjects tested. One may read the MIC90 as an inhibitory concentration at the 90% level, which refers to growth in some studies and to a panel of isolates in others. The Cmax is the maximum level reached in the sampled fluid or tissue. For orientation: MRT inf means the average time that molecules of a dose stay in the body. The AUC(0-t) is the area under the concentration-time curve up to a stated or last time point.

Some results are limits rather than exact numbers.

One series concerns the target Cytochrome P450 3A4 (Homo sapiens, UniProt P08684). Put plainly: Inhibition of CYP3A4 in human liver microsomes after 20 mins by LC-MS/MS analysis. In kind it is ADME. Put shortly: (§1)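 Compound at 0.1–50 µM incubated 20 min with human liver microsomes (0.2 mg/mL) and the CYP isoform, alongside isoform-specific probe substrates. Substrate remaining measured by LC-MS/MS at each concentration to derive IC50.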
A general note: Liver microsomes are vesicles of endoplasmic reticulum, rich in cytochrome P450 enzymes.

Series [1] addresses Voltage-gated inwardly rectifying potassium channel KCNH2 (Homo sapiens, UniProt Q12809). The series is described as follows: Inhibition of human ERG expressed in HEK293 cells by whole-cell patch clamp assay. It is filed as cell-based. Put shortly:
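HEK293 cells stably transfected with hERG. Current recorded by whole-cell manual patch clamp at 25 °C, sampled at 10 kHz. Five concentrations tested (30, 10, 3.0, 1.0, 0.3 µM) in duplicate for IC50, with dofetilide as positive control.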

The subject of another series is Vero. Put plainly: Cytotoxicity against African green monkey Vero cells assessed as reduction in cell viability after 48 hrs by MTT assay. In kind it is cell-based. The note with it: Chlorocebus sabaeus. Put shortly: (§2)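 Vero or HepG2 cells in RPMI1640 with 10% FBS at 37 °C, 5% CO2, seeded at 4×10^5 cells/mL. Threefold dilutions at 64–0.26 µg/mL final for 48 h. Cells then washed with HBSS, MTT added for 4 h, absorbance read at 492 nm. IC50 taken relative to untreated control.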
(In general: Tetrazolium dyes change colour on reduction, which living cells bring about.)

The nature of series [2]: Metabolic stability in CD-1 mouse liver microsomes assessed as parent compound remaining at 1 uM measured after 30 mins in presence of NADPH by LC-MS/MS analysis. In kind it is ADME, Microsome. The note with it: read-out: Stability. The essentials: (§3)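 Male CD-1 mouse or pooled human liver microsomes (1 mg/mL protein), compound at 1 µM, 37 °C. Reaction started with 1 mM NADPH and quenched with cold ACN/MeOH containing internal standard. Parent remaining measured by LC-MS/MS; the 30-min value is normalised to time zero.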

A short description of series [3]: AUC (0 to infinity) in BALB/C mouse at 10 mg/kg, iv by LC/TSQ quantum access mass spectrometry. In kind it is ADME, organism-based. Also on record: dose 10 mg/kg, route intravenous, time infinity. Conditions: in vivo. The essentials: (§4)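 Male Balb/c mice (22–23 g), three per route. Single dose of 25 mg/kg p.o. (2.5 mg/mL in 0.5% carboxymethyl cellulose + 0.5% Tween 80) or 10 mg/kg i.v. (2.0 mg/mL in 20% HP-β-CD with 4 mol/L HCl). Blood sampled 5, 15, 30 min, 1, 2, 4, 7, 24 h. Plasma extracted with acetonitrile plus terfenadine internal standard, then LC-MS/MS on a C18 column. F = (AUCpo×dose_iv)/(AUCiv×dose_po).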

A short description of series [4]: Metabolic stability in human liver microsomes assessed as parent compound remaining at 1 uM measured after 30 mins in presence of NADPH by LC-MS/MS analysis. It is filed as ADME, Microsome. The note with it: read-out: Stability. The essentials: as §3
The nature of series [5]: Half life in human hepatocytes assessed per million cells at 1 uM incubated up to 120 mins by LC-MS/MS analysis. It is filed as ADME, cell-based, Hepatocyte. The essentials:
(§5)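 Pooled male CD-1 mouse or pooled human hepatocytes at 1 million cells/mL final, compound at 1 µM. Incubated at 37 °C in a CO2 incubator with shaking (~100 rpm). Samples taken at 0, 15, 30, 60, 90 and 120 min and quenched with cold ACN/MeOH containing internal standard. Parent compound remaining measured by LC-MS/MS.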

The nature of series [6]: Oral bioavailability in BALB/C mouse at 25 mg/kg by LC/TSQ quantum access mass spectrometry. It is filed as ADME, organism-based. Conditions: in vivo. The essentials: as §4
Series [7] in a line: Clearance in BALB/C mouse at 10 mg/kg, iv by LC/TSQ quantum access mass spectrometry. In kind it is ADME, organism-based. The note with it: in vivo. Put shortly: as §4
Series [8] can be described thus: Acute toxicity in po dosed BALB/C mouse assessed as mortality administered as single dose measured during 7 days observation period. It is filed as organism-based. The note with it: in vivo. The essentials: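 Female Balb/c mice (18–21 g), ten animals, given one oral dose of 2 g/kg. Survivors counted after 7 days of observation.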
A short description of series [9]: Intrinsic clearance in CD-1 mouse hepatocytes assessed per million cells at 1 uM incubated up to 120 mins by LC-MS/MS analysis. In kind it is ADME, cell-based, Hepatocyte. The note with it: read-out: CLH. The essentials: as §5
The subject of series [10] is Mycobacterium tuberculosis. The series is described as follows: Antimicrobial activity against Mycobacterium tuberculosis H37Rv after 7 days by MABA. In kind it is functional. The note with it: 168 h. The essentials:
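Strain H37Rv or clinical isolates grown to late log phase in 7H9-ADC-TG, washed, resuspended in PBS, filtered (8 µm) and frozen. On day 7 Tween 80 and alamar blue added, read 16–24 h later (ex 530/em 590). MIC = lowest concentration giving ≥90% fluorescence reduction versus bacterium-only controls.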

Series [11] in a line: Cmax in BALB/C mouse at 25 mg/kg, po by LC/TSQ quantum access mass spectrometry. It is filed as ADME, organism-based. Also on record: dose 25 mg/kg, route oral. The note with it: in vivo. Put shortly:
as §4

For a further series, the system named is HepG2. The series is described as follows: Cytotoxicity against human HepG2 cells assessed as reduction in cell viability after 48 hrs by MTT assay. In kind it is cell-based. The note with it: HepG2, 48 h. Put shortly:
as §2

Series [12] in a line: Intrinsic clearance in human hepatocytes assessed per million cells at 1 uM incubated up to 120 mins by LC-MS/MS analysis. It is filed as ADME, cell-based, Hepatocyte. Conditions: read-out: CLH. Put shortly: as §5
Another series concerns the target Cytochrome P450 2D6 (Homo sapiens, UniProt P10635). Put plainly: Inhibition of CYP2D6 in human liver microsomes after 20 mins by LC-MS/MS analysis. It is filed as ADME. Put shortly:
as §1

A short description of series [13]: MRT (0 to infinity) in BALB/C mouse at 25 mg/kg, po by LC/TSQ quantum access mass spectrometry. In kind it is ADME, organism-based. Conditions: in vivo. Put shortly:
as §4

A short description of series [14]: AUC (0 to 24 hrs) in BALB/C mouse at 25 mg/kg, po by LC/TSQ quantum access mass spectrometry. It is filed as ADME, organism-based. Also on record: time < 24 hr, dose 25 mg/kg, route oral. Conditions: in vivo. The essentials: as §4
A further series addresses Cytochrome P450 2C9 (Homo sapiens, UniProt P11712). Put plainly: Inhibition of CYP2C9 in human liver microsomes after 20 mins by LC-MS/MS analysis. In kind it is ADME. The essentials:
as §1

Series [15] can be described thus: Elimination half life in BALB/C mouse at 25 mg/kg, po by LC/TSQ quantum access mass spectrometry. In kind it is ADME, organism-based. The note with it: in vivo, read-out: beta t1/2 (converted). Put shortly:
as §4

Series [16] can be described thus: AUC (0 to 24 hrs) in BALB/C mouse at 10 mg/kg, iv by LC/TSQ quantum access mass spectrometry. In kind it is ADME, organism-based. Also on record: time < 24 hr, dose 10 mg/kg, route intravenous. Conditions: in vivo. Put shortly:
as §4

A further series addresses T1, Cytochrome P450 1A2 (Homo sapiens, UniProt P05177).
T1 sequence (P05177 whole entry): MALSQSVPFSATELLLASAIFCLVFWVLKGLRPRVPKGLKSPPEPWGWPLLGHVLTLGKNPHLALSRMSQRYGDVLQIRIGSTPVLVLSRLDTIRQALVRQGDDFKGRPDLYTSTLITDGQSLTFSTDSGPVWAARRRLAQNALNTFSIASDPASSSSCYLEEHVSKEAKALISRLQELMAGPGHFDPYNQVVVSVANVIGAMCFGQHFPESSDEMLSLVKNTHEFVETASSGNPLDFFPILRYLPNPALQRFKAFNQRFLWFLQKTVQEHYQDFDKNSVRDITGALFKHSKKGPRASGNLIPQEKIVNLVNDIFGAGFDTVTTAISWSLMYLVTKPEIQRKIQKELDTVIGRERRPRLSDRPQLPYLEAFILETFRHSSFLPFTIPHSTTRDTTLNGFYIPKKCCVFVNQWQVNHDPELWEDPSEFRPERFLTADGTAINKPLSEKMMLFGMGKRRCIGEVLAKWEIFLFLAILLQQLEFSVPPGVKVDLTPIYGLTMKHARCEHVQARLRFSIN
Put plainly: Inhibition of CYP1A2 in human liver microsomes after 20 mins by LC-MS/MS analysis. It is filed as ADME. The essentials: as §1

Cytochrome P450 3A4, sequence (P08684 whole entry, canonical isoform): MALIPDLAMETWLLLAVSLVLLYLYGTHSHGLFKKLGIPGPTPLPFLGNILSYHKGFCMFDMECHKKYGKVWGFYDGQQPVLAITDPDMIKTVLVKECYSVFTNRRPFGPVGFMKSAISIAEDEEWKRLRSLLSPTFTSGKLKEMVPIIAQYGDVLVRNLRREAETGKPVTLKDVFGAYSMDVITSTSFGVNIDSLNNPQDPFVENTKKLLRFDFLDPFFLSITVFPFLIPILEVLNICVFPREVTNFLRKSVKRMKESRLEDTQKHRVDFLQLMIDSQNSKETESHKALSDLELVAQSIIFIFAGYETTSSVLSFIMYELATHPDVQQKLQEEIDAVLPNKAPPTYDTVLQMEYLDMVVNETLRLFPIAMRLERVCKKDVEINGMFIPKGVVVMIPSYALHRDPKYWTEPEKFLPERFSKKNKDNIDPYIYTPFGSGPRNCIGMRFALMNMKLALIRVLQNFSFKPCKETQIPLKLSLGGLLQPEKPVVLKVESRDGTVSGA
Cytochrome P450 2C9, sequence (P11712 whole entry): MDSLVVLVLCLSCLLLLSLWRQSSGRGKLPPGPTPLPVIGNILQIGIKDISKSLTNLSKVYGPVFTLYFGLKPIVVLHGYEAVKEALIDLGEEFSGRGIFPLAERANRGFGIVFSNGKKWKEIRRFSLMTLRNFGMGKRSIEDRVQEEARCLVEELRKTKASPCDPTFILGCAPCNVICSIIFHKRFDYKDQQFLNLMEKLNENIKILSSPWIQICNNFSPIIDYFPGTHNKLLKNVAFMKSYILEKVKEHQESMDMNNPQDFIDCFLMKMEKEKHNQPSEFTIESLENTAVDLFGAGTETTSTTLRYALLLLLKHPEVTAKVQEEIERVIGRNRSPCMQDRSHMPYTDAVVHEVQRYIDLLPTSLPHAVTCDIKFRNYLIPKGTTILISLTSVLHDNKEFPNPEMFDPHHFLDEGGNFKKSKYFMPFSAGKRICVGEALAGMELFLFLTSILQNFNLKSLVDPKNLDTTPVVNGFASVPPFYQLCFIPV
Cytochrome P450 2D6, sequence (P10635 whole entry): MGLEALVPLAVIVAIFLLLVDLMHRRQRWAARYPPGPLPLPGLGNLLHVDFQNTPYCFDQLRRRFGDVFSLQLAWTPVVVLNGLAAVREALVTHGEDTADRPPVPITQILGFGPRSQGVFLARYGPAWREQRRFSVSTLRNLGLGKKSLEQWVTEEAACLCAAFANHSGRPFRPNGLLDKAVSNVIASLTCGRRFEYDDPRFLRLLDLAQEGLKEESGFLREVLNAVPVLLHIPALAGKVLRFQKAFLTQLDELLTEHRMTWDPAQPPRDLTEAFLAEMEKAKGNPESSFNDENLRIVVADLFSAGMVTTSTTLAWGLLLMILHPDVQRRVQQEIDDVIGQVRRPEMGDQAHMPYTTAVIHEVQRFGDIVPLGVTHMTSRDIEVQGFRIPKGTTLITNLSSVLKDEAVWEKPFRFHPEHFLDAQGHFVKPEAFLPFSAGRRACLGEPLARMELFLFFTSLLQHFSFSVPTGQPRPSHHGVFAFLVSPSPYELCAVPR
Voltage-gated inwardly rectifying potassium channel KCNH2, sequence (Q12809 whole entry): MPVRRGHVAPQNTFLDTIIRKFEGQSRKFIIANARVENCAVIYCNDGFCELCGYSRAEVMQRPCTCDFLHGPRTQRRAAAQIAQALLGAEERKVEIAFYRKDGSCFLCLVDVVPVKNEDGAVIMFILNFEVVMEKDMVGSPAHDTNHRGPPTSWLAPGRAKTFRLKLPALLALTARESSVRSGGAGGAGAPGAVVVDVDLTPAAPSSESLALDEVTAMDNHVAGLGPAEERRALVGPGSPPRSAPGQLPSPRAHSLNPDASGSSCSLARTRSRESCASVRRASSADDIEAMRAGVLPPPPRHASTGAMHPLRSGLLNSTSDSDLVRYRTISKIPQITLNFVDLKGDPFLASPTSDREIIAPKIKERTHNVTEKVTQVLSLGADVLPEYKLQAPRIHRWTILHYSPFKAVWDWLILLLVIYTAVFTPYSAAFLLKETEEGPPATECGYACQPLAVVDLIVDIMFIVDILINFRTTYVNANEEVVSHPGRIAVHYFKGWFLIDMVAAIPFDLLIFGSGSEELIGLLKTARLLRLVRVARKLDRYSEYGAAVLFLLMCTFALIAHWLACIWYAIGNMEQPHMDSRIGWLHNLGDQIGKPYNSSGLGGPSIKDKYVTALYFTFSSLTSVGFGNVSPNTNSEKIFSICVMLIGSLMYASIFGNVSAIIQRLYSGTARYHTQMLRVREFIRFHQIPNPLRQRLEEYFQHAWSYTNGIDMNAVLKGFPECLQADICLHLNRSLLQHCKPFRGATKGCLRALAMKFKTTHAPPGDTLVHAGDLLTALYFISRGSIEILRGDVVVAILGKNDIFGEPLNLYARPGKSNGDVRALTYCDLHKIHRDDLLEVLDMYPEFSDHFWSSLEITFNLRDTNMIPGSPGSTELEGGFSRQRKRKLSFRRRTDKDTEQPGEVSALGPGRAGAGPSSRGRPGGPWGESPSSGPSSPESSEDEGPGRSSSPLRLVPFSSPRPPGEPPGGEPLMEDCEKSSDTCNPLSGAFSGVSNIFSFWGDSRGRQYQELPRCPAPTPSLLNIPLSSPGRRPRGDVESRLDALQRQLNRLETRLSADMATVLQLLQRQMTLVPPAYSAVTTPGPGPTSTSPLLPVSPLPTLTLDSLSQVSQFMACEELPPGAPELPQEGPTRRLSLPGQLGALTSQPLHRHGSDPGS

Turning to `O=c1cc(N2CCN(CC3CCCCC3)CC2)sc2c([N+](=O)[O-])cc(C(F)(F)F)cc12`, the IC50 is above 50 µM on Cytochrome P450 3A4; above 30 µM in series [1]; above 64 µg/mL in the series on Vero; above 64 µg/mL with HepG2; above 50 µM at Cytochrome P450 2D6; above 50 µM against Cytochrome P450 2C9. The molecule further yielded a concentration for half-maximal inhibition (IC50) at Cytochrome P450 1A2 above 50 µM. Moreover, the remaining at 0.5 h, 1 µM in series [2] came to 61.5%; in series [4] it was 66.7%. The molecule further displayed an AUC(0-inf) in [3] of 5180 ng·h/mL. For the same molecule, the half-life at 1 µM in [5] came out at 3.73 h. The same molecule gave a bioavailability in series [6] of 13.1%. Moreover, the clearance in series [7] turned out to be 32.3 mL/min/kg. Moreover, the median lethal dose (LD50) at 168 h in [8] was above 2000 mg/kg. Moreover, the values for the hepatocyte CLint at 1 µM in [9] and in series [12] were 1.5 µL/min/1e6 cells and 3.1 µL/min/1e6 cells, respectively. In addition, the MIC90 in [10] is below 0.016 µg/mL. For the same molecule, the highest concentration (Cmax) in series [11] was 588 ng/mL. In series [13], this molecule registered an MRT inf of 6.59 h. In addition, the AUC(0-t) at 24 h amounted to 1580 ng·h/mL in series [14] and 4950 ng·h/mL in [16]. Further, the half-life in series [15] was 7.25 h.
